The values below come from ChEMBL document CHEMBL4011617, “Ugi Reaction-Derived α-Acyl Aminocarboxamides Bind to Phosphatidylinositol 3-Kinase-Related Kinases, Inhibit HSF1-Dependent Heat Shock Response, and Induce Apoptosis in Multiple Myeloma Cells” (J Med Chem, 2017).

The source made the active and inactive calls. The calls are words filed in the database; no cut-off is given here.

In assay [1] the test system is INA-6. As to the kind of experiment: Inhibition of heat shock response in human INA-6 cells assessed as reduction in HSF-1 mediated upregulation of the heat shock protein HSP27 at 50 uM preincubated for 4 hrs followed by HSP90 inhibitor and HSR inducer NVP-AUY922 addition measured after 4 hrs by Western blot method. It counts as functional, cell-based. The procedure, abridged:
(§1)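 INA-6 myeloma cells pretreated with test compound for 4 h, then co-treated with the HSP90 inhibitor/HSR inducer NVP-AUY922 for a further 4 h. Cells harvested; HSP72, HSP27, HSF1 or phospho-HSF1 probed by Western blot with β-actin as loading control. DMSO-only cells were the negative control; NVP-AUY922-only cells were the positive control.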

Assay [2] deals with INA-6. As to the kind of experiment: Inhibition of heat shock response in human INA-6 cells assessed as reduction in HSF-1 mediated upregulation of the heat shock protein HSP72 at 50 uM preincubated for 4 hrs followed by HSP90 inhibitor and HSR inducer NVP-AUY922 addition measured after 4 hrs by ELISA. The class given is functional, cell-based. The procedure, abridged: (§2)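 HSP72 quantified by ELISA in the same protein lysates used for Western blots. INA-6 cells received compound for 4 h, then NVP-AUY922 co-treatment for 4 h more to stimulate HSF1. DMSO-only and NVP-AUY922-only cells served as negative and positive controls.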
(ELISA stands for enzyme-linked immunosorbent assay.)

The subject of assay [3] is INA-6. As to the kind of experiment: Inhibition of heat shock response in human INA-6 cells assessed as reduction in HSF-1 mediated upregulation of the heat shock protein HSP72 at 50 uM preincubated for 4 hrs followed by HSP90 inhibitor and HSR inducer NVP-AUY922 addition measured after 4 hrs by Western blot method. The class given is functional, cell-based. A digest of the protocol:
as §1
(Immunoblotting shows a protein as a band on a membrane.)

In assay [4] the target is Heat shock factor protein 1 (Homo sapiens) (UniProt Q00613). As to the kind of experiment: Inhibition of NVP-AUY922-induced HSF-1 phosphorylation at S326 residue in human INA-6 cells at 50 uM preincubated for 4 hrs followed by NVP-AUY922 addition measured after 4 hrs by Western blot method. It counts as cell-based. A digest of the protocol:
as §1

The subject of assay [5] is INA-6. The assay can be described thus: Inhibition of heat shock response in human INA-6 cells assessed as reduction in HSF-1 mediated upregulation of the heat shock protein HSP27 at 50 uM preincubated for 4 hrs followed by HSP90 inhibitor and HSR inducer NVP-AUY922 addition measured after 4 hrs by ELISA. It counts as functional, cell-based.
The test system of assay [6] is INA-6. As to the kind of experiment: Downregulation of NVP-AUY922-induced HSF-1 protein expression in human INA-6 cells at 50 uM preincubated for 4 hrs followed by NVP-AUY922 addition measured after 4 hrs by Western blot method. It counts as functional, cell-based. The procedure, abridged: as §1
For assay [7], the target named is CCR4-NOT transcription complex subunit 3 (Homo sapiens) (UniProt O75175). As to the kind of experiment: Binding affinity to CCR4-NOT transcription complex subunit 3 in human INA-6 cells after 3 hrs by nanoLC-MS/MS method. The class given is cell-based. A digest of the protocol:
(§3)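 The biotinylated inhibitor was loaded on streptavidin beads, with empty beads as the control. Eluates were trypsin-digested and run by nanoLC-MS/MS. Inhibitor/control ratios came from label-free quantification, taken as medians of five biological replicates. Enrichment was called at Benjamini-Hochberg-adjusted limma p < 0.02.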

For assay [8], the target named is Serine-protein kinase ATM (Homo sapiens) (UniProt Q13315). As to the kind of experiment: Binding affinity to ATM protein in human INA-6 cells after 3 hrs by nanoLC-MS/MS method. The class given is cell-based. A digest of the protocol:
as §3

The target of assay [9] is CCR4-NOT transcription complex subunit 2 (Homo sapiens) (UniProt Q9NZN8). The assay can be described thus: Binding affinity to CCR4-NOT transcription complex subunit 2 in human INA-6 cells after 3 hrs by nanoLC-MS/MS method. It counts as cell-based. The procedure, abridged:
as §3

For assay [10], the target named is CCR4-NOT transcription complex subunit 7 (Homo sapiens) (UniProt Q9UIV1). As to the kind of experiment: Binding affinity to CCR4-NOT transcription complex subunit 7 in human INA-6 cells after 3 hrs by nanoLC-MS/MS method. It counts as cell-based. The procedure, abridged: as §3
Chain of CCR4-NOT transcription complex subunit 7 (Homo sapiens) (Q9UIV1 whole entry, one chain of several): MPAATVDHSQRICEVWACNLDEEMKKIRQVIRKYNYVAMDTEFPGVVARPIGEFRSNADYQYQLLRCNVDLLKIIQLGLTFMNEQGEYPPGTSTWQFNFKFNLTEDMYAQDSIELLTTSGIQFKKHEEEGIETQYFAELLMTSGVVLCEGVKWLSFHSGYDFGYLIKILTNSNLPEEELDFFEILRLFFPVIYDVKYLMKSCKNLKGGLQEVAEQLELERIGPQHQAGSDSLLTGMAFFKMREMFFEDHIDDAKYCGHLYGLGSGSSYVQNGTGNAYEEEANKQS
Assay [11] addresses CCR4-NOT transcription complex subunit 9 (Homo sapiens) (UniProt Q92600). The assay can be described thus: Binding affinity to RCD1 protein in human INA-6 cells after 3 hrs by nanoLC-MS/MS method. It counts as cell-based. A digest of the protocol: as §3
Assay [12] has as its target CCR4-NOT transcription complex subunit 1 (Homo sapiens) (UniProt A5YKK6). As to the kind of experiment: Binding affinity to CCR4-NOT transcription complex subunit 1 in human INA-6 cells after 3 hrs by nanoLC-MS/MS method. It counts as cell-based. The procedure, abridged:
as §3

The target in assay [13] is DNA-dependent protein kinase catalytic subunit (Homo sapiens) (UniProt P78527). As to the kind of experiment: Binding affinity to PRKDC protein in human INA-6 cells after 3 hrs by nanoLC-MS/MS method. The class given is cell-based. A digest of the protocol:
as §3

In assay [14] the target is Serine/threonine-protein kinase mTOR (Homo sapiens) (UniProt P42345). As to the kind of experiment: Binding affinity to mTOR protein in human INA-6 cells after 3 hrs by nanoLC-MS/MS method. It counts as cell-based. The procedure, abridged:
as §3

The target of assay [15] is CCR4-NOT transcription complex subunit 6-like (Homo sapiens) (UniProt Q96LI5). The assay can be described thus: Binding affinity to CCR4-NOT transcription complex subunit 6-like in human INA-6 cells after 3 hrs by nanoLC-MS/MS method. It counts as cell-based. The procedure, abridged: as §3
Assay [16] addresses Serine/threonine-protein kinase ATR (Homo sapiens) (UniProt Q13535). As to the kind of experiment: Binding affinity to ATR protein in human INA-6 cells after 3 hrs by nanoLC-MS/MS method. It counts as cell-based. A digest of the protocol: as §3
In assay [17] the test system is INA-6. The assay can be described thus: Inhibition of heat shock response in human INA-6 cells assessed as reduction in HSF-1 mediated upregulation of the heat shock protein HSP27 at 12.5 uM preincubated for 4 hrs followed by HSP90 inhibitor and HSR inducer NVP-AUY922 addition measured after 4 hrs by Western blot method. It counts as functional, cell-based. The procedure, abridged:
as §1

Assay [18] relates to INA-6. As to the kind of experiment: Inhibition of heat shock response in human INA-6 cells assessed as reduction in HSF-1 mediated upregulation of the heat shock protein HSP27 at 12.5 uM preincubated for 4 hrs followed by HSP90 inhibitor and HSR inducer NVP-AUY922 addition measured after 4 hrs by ELISA. The class given is functional, cell-based.
Assay [19] concerns INA-6. The assay can be described thus: Inhibition of heat shock response in human INA-6 cells assessed as reduction in HSF-1 mediated upregulation of the heat shock protein HSP72 at 12.5 uM preincubated for 4 hrs followed by HSP90 inhibitor and HSR inducer NVP-AUY922 addition measured after 4 hrs by Western blot method. The class given is functional, cell-based. A digest of the protocol: as §1

The subject of assay [20] is INA-6. The assay can be described thus: Induction of apoptosis in human INA-6 cells at 6.3 to 8.6 uM after 72 hrs by annexin V-FITC/propidium iodide staining-based flow cytometry method. The class given is functional, cell-based. A digest of the protocol:
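INA-6 cells incubated three days with DMSO or increasing compound concentrations. Viability read by annexin V-FITC/propidium iodide staining and flow cytometry. Double-negative (viable) fractions used to fit dose-response curves from three independent experiments; mean ± SD reported.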
For orientation: In flow cytometry, cells or beads pass a laser one at a time.

In assay [21] the test system is INA-6. The assay can be described thus: Effect on NVP-AUY922-induced HSF-1 mRNA expression in human INA-6 cells at 12.5 uM preincubated for 4 hrs followed by NVP-AUY922 addition measured after 4 hrs by RT-PCR method. The class given is functional, cell-based. A digest of the protocol:
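INA-6 cells exposed to compound for 4 h, then co-treated with 10 nM NVP-AUY922 for another 4 h. Total RNA isolated; HSP27, HSP72 and HSF1 transcripts measured by real-time PCR and normalized to α-tubulin. Means and standard deviations from three independent experiments.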

Assay [22] deals with INA-6. The assay can be described thus: Inhibition of heat shock response in human INA-6 cells assessed as reduction in HSF-1 mediated upregulation of the heat shock protein HSP72 at 12.5 uM preincubated for 4 hrs followed by HSP90 inhibitor and HSR inducer NVP-AUY922 addition measured after 4 hrs by ELISA. The class given is functional, cell-based. A digest of the protocol:
as §2

Chain of CCR4-NOT transcription complex subunit 3 (Homo sapiens) (O75175 whole entry, one chain of several): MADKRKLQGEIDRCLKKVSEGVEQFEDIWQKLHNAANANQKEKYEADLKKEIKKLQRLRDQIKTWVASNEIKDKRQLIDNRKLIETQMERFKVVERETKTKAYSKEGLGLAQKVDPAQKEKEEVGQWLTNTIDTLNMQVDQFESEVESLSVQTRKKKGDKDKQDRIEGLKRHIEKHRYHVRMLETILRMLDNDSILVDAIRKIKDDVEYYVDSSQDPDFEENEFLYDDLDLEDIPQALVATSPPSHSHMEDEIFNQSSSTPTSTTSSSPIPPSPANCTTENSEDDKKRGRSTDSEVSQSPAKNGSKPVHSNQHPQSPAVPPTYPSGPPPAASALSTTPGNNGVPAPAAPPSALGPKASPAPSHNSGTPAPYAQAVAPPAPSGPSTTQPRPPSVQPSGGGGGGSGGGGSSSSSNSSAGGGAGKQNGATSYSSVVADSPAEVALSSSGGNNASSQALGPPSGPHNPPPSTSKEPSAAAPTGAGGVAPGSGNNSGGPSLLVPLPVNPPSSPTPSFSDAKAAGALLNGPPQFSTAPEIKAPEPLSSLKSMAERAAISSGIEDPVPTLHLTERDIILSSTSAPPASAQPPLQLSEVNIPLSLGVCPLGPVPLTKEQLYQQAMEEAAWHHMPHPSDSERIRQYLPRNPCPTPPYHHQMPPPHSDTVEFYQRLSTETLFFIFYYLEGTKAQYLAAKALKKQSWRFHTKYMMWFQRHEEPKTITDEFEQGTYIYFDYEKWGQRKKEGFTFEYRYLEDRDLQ
Chain of Serine-protein kinase ATM (Homo sapiens) (Q13315 whole entry): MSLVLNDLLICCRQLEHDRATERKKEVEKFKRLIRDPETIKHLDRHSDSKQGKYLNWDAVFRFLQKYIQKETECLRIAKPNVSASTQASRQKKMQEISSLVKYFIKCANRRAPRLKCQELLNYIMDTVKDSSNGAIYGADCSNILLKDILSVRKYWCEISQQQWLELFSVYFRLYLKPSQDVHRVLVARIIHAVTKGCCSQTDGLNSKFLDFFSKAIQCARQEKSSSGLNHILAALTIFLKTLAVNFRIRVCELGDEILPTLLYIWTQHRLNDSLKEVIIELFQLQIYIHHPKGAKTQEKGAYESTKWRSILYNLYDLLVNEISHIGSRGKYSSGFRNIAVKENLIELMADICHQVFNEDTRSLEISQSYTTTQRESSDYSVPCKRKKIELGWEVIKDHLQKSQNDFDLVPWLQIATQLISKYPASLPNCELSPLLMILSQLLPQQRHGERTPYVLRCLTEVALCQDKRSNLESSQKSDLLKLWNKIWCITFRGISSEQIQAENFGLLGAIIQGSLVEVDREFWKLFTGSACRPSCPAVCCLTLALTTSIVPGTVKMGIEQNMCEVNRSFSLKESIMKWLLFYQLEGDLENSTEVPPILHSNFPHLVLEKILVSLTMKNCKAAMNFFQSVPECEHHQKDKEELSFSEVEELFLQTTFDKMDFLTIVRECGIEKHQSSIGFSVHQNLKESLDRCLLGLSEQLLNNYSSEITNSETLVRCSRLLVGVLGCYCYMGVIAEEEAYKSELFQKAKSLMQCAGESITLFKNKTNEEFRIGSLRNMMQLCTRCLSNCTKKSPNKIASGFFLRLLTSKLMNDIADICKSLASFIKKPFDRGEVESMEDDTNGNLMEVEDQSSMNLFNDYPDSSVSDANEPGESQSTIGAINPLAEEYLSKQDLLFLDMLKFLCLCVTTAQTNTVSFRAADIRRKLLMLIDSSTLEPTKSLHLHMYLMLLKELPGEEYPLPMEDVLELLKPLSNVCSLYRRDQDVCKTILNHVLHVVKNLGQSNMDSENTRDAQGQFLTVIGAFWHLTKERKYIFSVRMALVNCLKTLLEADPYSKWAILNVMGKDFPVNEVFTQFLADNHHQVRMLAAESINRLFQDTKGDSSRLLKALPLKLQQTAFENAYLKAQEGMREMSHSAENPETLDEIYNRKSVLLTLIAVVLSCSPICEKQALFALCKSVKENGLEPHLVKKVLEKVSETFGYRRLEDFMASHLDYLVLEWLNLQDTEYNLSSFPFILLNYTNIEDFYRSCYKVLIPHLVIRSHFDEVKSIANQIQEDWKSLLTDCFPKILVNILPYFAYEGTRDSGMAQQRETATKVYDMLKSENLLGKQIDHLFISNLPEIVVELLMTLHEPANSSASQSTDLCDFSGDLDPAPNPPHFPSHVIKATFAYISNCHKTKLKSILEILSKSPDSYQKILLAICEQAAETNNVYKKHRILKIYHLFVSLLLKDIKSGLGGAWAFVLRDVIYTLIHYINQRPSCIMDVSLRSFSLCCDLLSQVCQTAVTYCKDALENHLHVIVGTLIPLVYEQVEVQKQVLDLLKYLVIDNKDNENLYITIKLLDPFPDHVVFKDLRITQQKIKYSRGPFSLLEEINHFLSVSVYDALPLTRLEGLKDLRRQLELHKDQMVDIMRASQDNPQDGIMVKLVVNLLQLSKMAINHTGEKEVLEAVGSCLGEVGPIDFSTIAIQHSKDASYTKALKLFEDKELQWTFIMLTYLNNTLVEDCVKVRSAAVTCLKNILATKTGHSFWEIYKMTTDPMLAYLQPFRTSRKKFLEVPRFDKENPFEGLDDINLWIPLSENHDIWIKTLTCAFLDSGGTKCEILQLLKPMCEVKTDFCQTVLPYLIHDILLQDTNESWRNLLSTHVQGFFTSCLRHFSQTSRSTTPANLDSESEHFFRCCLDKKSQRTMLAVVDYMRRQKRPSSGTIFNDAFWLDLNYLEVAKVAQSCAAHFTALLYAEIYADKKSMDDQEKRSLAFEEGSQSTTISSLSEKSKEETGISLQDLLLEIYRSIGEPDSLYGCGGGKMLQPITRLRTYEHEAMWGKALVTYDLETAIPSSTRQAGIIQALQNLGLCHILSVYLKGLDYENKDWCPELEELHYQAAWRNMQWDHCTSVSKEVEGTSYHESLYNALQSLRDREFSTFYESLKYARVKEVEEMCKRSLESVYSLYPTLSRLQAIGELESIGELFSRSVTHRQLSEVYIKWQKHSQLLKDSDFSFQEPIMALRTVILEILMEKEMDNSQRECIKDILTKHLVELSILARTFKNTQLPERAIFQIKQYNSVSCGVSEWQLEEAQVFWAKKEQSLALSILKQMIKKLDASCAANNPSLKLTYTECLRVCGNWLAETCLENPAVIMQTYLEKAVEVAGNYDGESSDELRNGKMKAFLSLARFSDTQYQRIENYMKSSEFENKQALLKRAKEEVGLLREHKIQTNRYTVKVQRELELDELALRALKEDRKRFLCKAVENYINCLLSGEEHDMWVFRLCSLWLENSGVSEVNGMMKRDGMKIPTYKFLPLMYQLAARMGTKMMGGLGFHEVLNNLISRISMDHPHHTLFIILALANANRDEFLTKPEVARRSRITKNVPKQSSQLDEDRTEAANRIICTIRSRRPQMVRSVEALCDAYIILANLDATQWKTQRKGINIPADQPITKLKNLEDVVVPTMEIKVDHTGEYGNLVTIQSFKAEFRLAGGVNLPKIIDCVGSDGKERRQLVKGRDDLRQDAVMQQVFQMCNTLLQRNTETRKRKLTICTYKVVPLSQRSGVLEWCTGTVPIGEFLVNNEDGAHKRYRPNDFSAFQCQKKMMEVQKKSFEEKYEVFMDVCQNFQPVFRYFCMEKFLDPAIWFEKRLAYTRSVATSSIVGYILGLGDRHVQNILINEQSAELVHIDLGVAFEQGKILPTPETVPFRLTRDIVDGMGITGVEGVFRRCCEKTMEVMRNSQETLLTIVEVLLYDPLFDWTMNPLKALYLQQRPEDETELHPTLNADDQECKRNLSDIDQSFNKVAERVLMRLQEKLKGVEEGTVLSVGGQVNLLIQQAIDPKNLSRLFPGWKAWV
Chain of CCR4-NOT transcription complex subunit 9 (Homo sapiens) (Q92600 whole entry, one chain of several): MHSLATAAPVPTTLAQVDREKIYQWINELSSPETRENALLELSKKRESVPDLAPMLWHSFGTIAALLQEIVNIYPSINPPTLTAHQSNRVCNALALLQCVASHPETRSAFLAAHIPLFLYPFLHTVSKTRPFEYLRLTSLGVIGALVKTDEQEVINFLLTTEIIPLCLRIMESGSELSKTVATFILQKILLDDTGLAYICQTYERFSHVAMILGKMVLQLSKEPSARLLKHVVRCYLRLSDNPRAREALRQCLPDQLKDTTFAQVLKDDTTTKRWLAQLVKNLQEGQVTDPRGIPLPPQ
Chain of CCR4-NOT transcription complex subunit 2 (Homo sapiens) (Q9NZN8 whole entry, one chain of several): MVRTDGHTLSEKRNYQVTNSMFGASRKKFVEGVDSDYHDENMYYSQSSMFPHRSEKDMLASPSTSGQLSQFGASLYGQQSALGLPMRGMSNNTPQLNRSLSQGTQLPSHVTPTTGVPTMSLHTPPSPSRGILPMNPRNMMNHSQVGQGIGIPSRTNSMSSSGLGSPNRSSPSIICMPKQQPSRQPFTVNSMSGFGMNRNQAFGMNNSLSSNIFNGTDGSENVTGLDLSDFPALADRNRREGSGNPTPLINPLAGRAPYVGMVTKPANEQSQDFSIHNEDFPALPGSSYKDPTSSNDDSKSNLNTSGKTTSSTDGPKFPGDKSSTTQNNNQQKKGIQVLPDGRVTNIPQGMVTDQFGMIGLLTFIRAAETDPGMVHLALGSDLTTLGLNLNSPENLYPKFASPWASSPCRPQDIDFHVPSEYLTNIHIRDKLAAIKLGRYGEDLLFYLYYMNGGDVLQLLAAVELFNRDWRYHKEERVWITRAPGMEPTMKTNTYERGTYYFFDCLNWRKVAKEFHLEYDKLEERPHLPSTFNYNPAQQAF

Regarding “N-(2-(Benzylamino)-1-(2-bromophenyl)-2-oxoethyl)-N-cyclopropylcinnamamide”, the “activity call (active/not active) for inhibition of HSP27 upregulation” value in assay [1] is “Active”. For the same compound, in assay [2], the “HSP72 upregulation inhibition (active/not active)” value is “Active”. Also, the “heat shock response inhibition (active/not active)” value in assay [3] and in assay [5] was “Active” in each case. In addition, the inhibition entry in [4] was “Active”. Also, in assay [6], the result was Active.
As for `O=C(CCCC[C@@H]1SC[C@@H]2NC(=O)N[C@@H]21)NCCOCCOCCNCCCCOc1ccc(CCC(=O)N(C2CC2)C(C(=O)NCc2ccccc2)c2ccc(Br)cc2)cc1` (mixture of isomers), in [1], the “activity call (active/not active) for inhibition of HSP27 upregulation” value was “inactive”. In addition, the “HSP72 upregulation inhibition (active/not active)” value in [2] was “inactive”. Besides, the outcome in assay [7], in [8], in [9], in assay [10], in assay [11] and in [12] was Active. The outcome in assay [13], in assay [14], in assay [15] and in assay [16] was Active. The “heat shock response inhibition (active/not active)” value in assay [5] was “inactive”.
With `NCCOCCOCCNCCCCOc1ccc(CCC(=O)N(C2CC2)C(C(=O)NCc2ccccc2)c2ccc(Br)cc2)cc1` (racemic), the inhibition entry in assay [17], in [18], in assay [19] and in [22] was “inactive” each time. For the same compound, the outcome in assay [20] was Active. Further, the result in assay [21] was inactive.
